IC50 and Activity data for 16 compounds are collected here from ChEMBL document CHEMBL3414543, “Novel series of benzoquinones with high potency against 5-lipoxygenase in human polymorphonuclear leukocytes” (Eur J Med Chem, 2015).

SMILES strings stand for the structures.

Test [1] has as its target T1, Polyunsaturated fatty acid 5-lipoxygenase (Homo sapiens, UniProt P09917).
T1 sequence (P09917 whole entry): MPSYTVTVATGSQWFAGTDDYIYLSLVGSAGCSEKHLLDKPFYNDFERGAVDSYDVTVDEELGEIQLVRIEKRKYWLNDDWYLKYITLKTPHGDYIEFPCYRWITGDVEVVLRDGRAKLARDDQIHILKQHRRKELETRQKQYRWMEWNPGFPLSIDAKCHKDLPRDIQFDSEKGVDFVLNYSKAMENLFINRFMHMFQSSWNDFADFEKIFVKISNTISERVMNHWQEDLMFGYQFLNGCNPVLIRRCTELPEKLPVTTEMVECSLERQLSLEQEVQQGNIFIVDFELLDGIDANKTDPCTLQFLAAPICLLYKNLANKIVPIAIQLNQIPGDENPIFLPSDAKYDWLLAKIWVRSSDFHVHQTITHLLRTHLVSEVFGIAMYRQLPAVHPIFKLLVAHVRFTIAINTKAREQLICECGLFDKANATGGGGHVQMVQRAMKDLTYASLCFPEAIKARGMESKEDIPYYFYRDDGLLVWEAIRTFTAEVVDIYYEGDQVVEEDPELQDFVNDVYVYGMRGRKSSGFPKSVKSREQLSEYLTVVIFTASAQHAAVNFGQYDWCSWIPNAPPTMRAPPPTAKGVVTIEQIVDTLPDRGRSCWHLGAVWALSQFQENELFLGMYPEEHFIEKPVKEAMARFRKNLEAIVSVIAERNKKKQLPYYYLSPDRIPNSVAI
Nature of the test: Inhibition of human recombinant 5-LOX expressed in Escherichia coli BL21 incubated for 10 mins in presence of arachidonic acid by RP-HPLC based cell-free assay. Put shortly:
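Recombinant human 5-LO, semi-purified from a 40,000 × g lysate supernatant on ATP-agarose, diluted in ice-cold PBS with 1 mM EDTA and 1 mM ATP. Preincubated 10 min at 4 °C with compound or 0.1% DMSO, warmed 30 s at 37 °C, then started with 2 mM CaCl₂ plus 20 µM AA. Reaction 10 min at 37 °C, stopped with cold methanol, products by RP-HPLC. IC₅₀ from 4–5 concentrations.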

Test [2] addresses T1, Polyunsaturated fatty acid 5-lipoxygenase. Nature of the test: Inhibition of 5-LOX in A23187-stimulated human blood PMNL assessed as reduction in lipoxygenase products formation pre-incubated for 15 mins followed by stimulation with A23187 for 10 mins by RP-HPLC based cell based assay. Put shortly:
(§1)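 Human PMNL (5 × 10⁶ in 1 ml PBS pH 7.4, 1 mg/ml glucose, 1 mM CaCl₂), preincubated 15 min at 37 °C with compound or 0.1% DMSO, then stimulated 10 min at 37 °C with A23187, with or without AA. 5-LO products measured. Values are mean ± S.E. of 3–4 independent experiments. IC₅₀ read graphically from 4–5 concentrations.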

The target is the same in test [3]. Nature of the test: Inhibition of 5-LOX in A23187-stimulated human blood PMNL assessed as reduction in lipoxygenase products formation in presence of arachidonic acid pre-incubated for 15 mins followed by stimulation with A23187 for 10 mins by RP-HPLC based cell based assay. Put shortly: as §1
Test [4] deals with T2, Polyunsaturated fatty acid lipoxygenase ALOX15 (Homo sapiens) (UniProt P16050).
T2 sequence (whole entry): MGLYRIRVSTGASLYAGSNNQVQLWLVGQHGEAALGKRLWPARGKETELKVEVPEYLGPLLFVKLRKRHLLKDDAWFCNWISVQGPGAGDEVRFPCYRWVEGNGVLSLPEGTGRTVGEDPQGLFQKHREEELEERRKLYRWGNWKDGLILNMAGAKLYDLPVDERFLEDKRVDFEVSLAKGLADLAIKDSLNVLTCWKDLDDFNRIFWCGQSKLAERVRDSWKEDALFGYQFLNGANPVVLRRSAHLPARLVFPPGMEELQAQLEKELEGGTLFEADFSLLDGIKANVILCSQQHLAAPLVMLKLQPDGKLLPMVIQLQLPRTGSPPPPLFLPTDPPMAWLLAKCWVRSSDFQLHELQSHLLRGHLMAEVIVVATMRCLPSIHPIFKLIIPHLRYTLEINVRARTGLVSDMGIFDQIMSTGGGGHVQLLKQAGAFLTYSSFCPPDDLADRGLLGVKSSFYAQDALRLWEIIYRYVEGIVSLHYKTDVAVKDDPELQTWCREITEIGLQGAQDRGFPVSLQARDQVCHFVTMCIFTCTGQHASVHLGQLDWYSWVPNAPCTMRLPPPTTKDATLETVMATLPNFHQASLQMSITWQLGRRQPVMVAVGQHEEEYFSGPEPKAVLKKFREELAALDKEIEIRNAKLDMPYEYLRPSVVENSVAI
The test can be described thus: Inhibition of 15-LOX-1 in human blood PMNL assessed as remaining activity by measuring 15-HETE synthesis at 10 uM. Put shortly: (§2)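 PMNL isolated from heparinized blood of fasted healthy donors by dextran sedimentation and Nycoprep centrifugation, with hypotonic lysis of erythrocytes. Cells at 5 × 10⁶ in 1 ml PBS pH 7.4 with 1 mg/ml glucose and 1 mM CaCl₂, preincubated 15 min at 37 °C with compound or 0.1% DMSO vehicle, then stimulated 10 min at 37 °C. 12-HETE or 15-HETE formation measured.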

The target of test [5] is T3, Polyunsaturated fatty acid lipoxygenase ALOX12 (Homo sapiens) (UniProt P18054).
T3 sequence (whole entry): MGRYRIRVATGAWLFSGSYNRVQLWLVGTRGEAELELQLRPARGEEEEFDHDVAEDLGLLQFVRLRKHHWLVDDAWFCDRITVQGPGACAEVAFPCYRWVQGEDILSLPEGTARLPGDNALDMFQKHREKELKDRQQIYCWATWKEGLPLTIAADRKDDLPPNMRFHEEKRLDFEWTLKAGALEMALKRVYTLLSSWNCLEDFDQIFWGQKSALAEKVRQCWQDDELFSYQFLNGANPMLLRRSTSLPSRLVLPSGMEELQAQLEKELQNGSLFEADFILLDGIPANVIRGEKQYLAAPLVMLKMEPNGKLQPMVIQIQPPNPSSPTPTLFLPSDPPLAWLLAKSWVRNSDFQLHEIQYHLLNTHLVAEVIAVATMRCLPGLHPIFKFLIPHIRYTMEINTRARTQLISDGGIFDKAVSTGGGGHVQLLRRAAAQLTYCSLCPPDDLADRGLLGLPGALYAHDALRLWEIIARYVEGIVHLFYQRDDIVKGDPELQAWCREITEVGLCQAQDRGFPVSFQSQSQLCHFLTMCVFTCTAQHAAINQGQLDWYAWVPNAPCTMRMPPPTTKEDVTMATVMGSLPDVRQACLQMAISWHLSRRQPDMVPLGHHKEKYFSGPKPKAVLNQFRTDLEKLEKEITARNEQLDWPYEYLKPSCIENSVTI
The test can be described thus: Inhibition of 12-LOX in human blood PMNL assessed as remaining activity by measuring 12-HETE synthesis at 10 uM. Put shortly:
as §2

For the compound `CCCCCCCCCCCCCC1=C(O)C(=O)C=C(OC)C1=O` [Sorgoleone-364], the IC50 is 920 nM in test [1], 770 nM in test [2] and 2300 nM in test [3]. The Activity was 88.1% in test [4] and 73.2% in test [5].

For the compound `CCCCCCCCCCCCC1=C(OC)C(=O)C=C(OC)C1=O`, the IC50 is 610 nM in test [1], 630 nM in test [2] and 490 nM in test [3]. The values for the Activity in test [4] and in test [5] were 127% and 138%, respectively.

With `CCCCCCCCCCCCCCCC1=C(O)C(=O)C=C(OC)C1=O`, the IC50 is 270 nM in test [1], 390 nM in test [2] and 860 nM in test [3]. Further, the Activity in test [4] is 103%; in test [5] it was 92.8%.

For the compound `COC1=CC(=O)C(O)=C(C/C=C(\C)CC/C=C(\C)CCC=C(C)C)C1=O`, the IC50 in test [1] amounted to 5600 nM; in test [2], 1900 nM; in test [3] it was 2400 nM. Moreover, the Activity in test [4] was found to be 122%; in test [5], 108%.

Consider `COC1=CC(=O)C(=O)C(C/C=C(\C)CCC=C(C)C)=C1OC`, for which the IC50 was determined as 600 nM in test [1], 380 nM in test [2] and 390 nM in test [3]. The values for the Activity in test [4] and in test [5] were 125% and 72.8%, respectively.

Regarding `CCCCCCCCCCC1=C(OC)C(=O)C=C(OC)C1=O`, the IC50 in test [1] was 1800 nM; in test [2], 600 nM; in test [3] it was 1700 nM. Besides, the Activity in test [5] amounted to 144%.

As for `CCCCCCCCC1=C(OC)C(=O)C=C(OC)C1=O`, the concentration for half-maximal inhibition (IC50) in test [1] is 1200 nM; in test [2], 320 nM; in test [3] it was 570 nM. The Activity amounted to 123% in test [4] and 89.6% in test [5].

For the compound `CCCCCCCCCCCCCCC1=C(O)C(=O)C=C(OC)C1=O`, the IC50 in test [1] was determined as 420 nM; in test [2], 270 nM; in test [3], 490 nM. Moreover, the Activity is 116% in test [4] and 114% in test [5].

With `CCCCCCCCCCCCCCC1=C(OC)C(=O)C=C(OC)C1=O`, the IC50 in test [1] was 210 nM; in test [2], 290 nM; in test [3], 1400 nM. In addition, the Activity in test [4] was determined as 116%; in test [5], 84.5%.

In the case of `CCCCCCCCCCCC1=C(OC)C(=O)C=C(OC)C1=O`, the IC50 in test [1] was 930 nM; in test [2], 200 nM; in test [3], 590 nM. In addition, the results for the Activity in test [4] and in test [5] were 93.4% and 161%, respectively.

As for `CCCCCCC1=C(OC)C(OC)=CC(=O)C1=O`, the IC50 in test [1] came to 2600 nM; in test [2], 330 nM; in test [3], 990 nM. Also, the Activity was determined as 91.7% in test [4] and 18.6% in test [5].

As for `CCCCCCCCCCCCC1=C(O)C(=O)C=C(O)C1=O`, the values for the IC50 in test [1], in test [2] and in test [3] were 170 nM, 4600 nM and 3900 nM, respectively. Also, the Activity in test [4] was determined as 65.1%; in test [5] it was 90.6%.

Take `CCCCCCCCCCCC1=C(O)C(=O)C=C(OC)C1=O` [5-O-METHYLEMBELIN]: the figures for the 50% inhibitory concentration (IC50) in test [1], in test [2] and in test [3] were 3800 nM, 680 nM and 1300 nM, respectively. Also, the Activity in test [4] amounted to 131%; in test [5] it was 138%.

Regarding `CCCCCCCCCCCCCCC1=C(O)C(=O)C=C(O)C1=O`, the IC50 in test [1] was 170 nM; in test [2], 3100 nM; in test [3], 5100 nM. In addition, the Activity was 139% in test [4] and 101% in test [5].

As to `CCCCCCCCCCCCCC1=C(O)C(=O)C=C(O)C1=O` [Rapanone], the IC50 in test [1] was 220 nM; in test [2] it was 2500 nM; in test [3], 4700 nM. For the same compound, the Activity in test [4] was 124%; in test [5] it was 84.3%.

As for `N#C/C(=C\c1ccc(O)c(O)c1)C(=O)OC/C=C/c1ccccc1`, the figures for the Activity in test [4] and in test [5] were 5.2% and 0.91%, respectively.
